Data published in ChEMBL document CHEMBL1121831 (1981).
One block for each compound: values may come before it.

How the values were obtained:
[1] = biological target: Dihydrofolate reductase (Lactobacillus casei) (UniProt P00381); assay: Compound is evaluated for binding to Lactobacillus casei dihydrofolate reductase using kinetic assay; conditions: Lacticaseibacillus casei
RBL-1 [2] = assay: Compound was tested for the inhibition of growth of rat basophilic leukemia (RBL) cells; assay type: functional; conditions: read-out: ID50 (the source's name)
CCRF-CEM (Homo sapiens) = assay: Percent inhibition of human lymphoblastic leukemia cell growth (48h) at 10 uM
L1210 [3] = assay: Compound was tested for the inhibition of growth of murine leukemia cells (L1210); assay type: functional; conditions: Mus musculus, read-out: ID50 (the source's name)
Procedure, shortened: (§1)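 CEM human lymphoblastic and L1210 murine leukemia cells were grown in culture with drug for 48 h, at concentrations up to 10 μM. The read-out was growth inhibition, given as ID50 or, where ID50 was not reached, as percent inhibition at 10 μM. Values are averages of triplicate experiments.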

[4] = biological target: T1, Dihydrofolate reductase (Mus musculus) (UniProt P00375); assay: Compound is evaluated for binding to L1210 mouse leukemia cells dihydrofolate reductase using ligand-binding assay
T1 sequence (whole entry): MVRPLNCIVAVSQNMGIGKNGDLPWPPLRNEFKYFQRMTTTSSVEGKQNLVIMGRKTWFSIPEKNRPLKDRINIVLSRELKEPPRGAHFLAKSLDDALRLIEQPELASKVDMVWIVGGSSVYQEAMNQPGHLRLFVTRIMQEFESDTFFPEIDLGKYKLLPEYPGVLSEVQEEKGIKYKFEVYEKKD

CCRF-CEM [5] = assay: Compound was tested for the inhibition of growth of human lymphoblastic leukemia cells (CEM); assay type: functional; conditions: read-out: ID50 (the source's name); procedure, shortened: as §1
RBL-1 [6] = assay: Compound is tested for the inhibition of growth of rat basophilic leukemia (RBL)cells; assay type: functional; conditions: read-out: ID50 (the source's name)
Mus musculus [7] = assay: Compound is evaluated for activity against L1210 leukemia in mice, at dose 15 mg/kg expressed as T/C=15.5/9; assay type: functional
Procedure, shortened: (§2)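 B6D2F1 mice were inoculated ip with 10^5 L1210 cells on day 0. Test agents were given ip on days 1, 4 and 7 in 10% Tween 80 or a 1:1:8 emulphor-ethanol-water suspension; MTX was given ip as the disodium salt in water. Groups were mostly five mice. Read-out was median survival of treated vs control mice (days) and % increase in life span.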

L1210 [8] = assay: Compound is evaluated for percent increase in against L1210 leukemia in mice, at dose 30 mg/kg; assay type: functional; conditions: Mus musculus, L1210, dose 30 mg/kg
Procedure, shortened: (§3)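 B6D2F1 mice were inoculated ip with 10⁵ L1210 cells on day 0. Drug was given ip on days 1, 4 and 7 (q3d) as a suspension in 10% Tween 80 or 1:1:8 emulphor–ethanol–water, or as the disodium salt in water. The read-out was median survival of treated versus control mice (T/C, days), expressed as % increase in life span.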

L1210 [9] = assay: Compound is evaluated for percent increase in against L1210 leukemia in mice, at dose 15 mg/kg; assay type: functional; conditions: Mus musculus; procedure, shortened: as §3
Mus musculus [10] = assay: Compound is evaluated for activity against L1210 leukemia in mice, at dose 30 mg/kg expressed as T/C=16.5/9; assay type: functional; procedure, shortened: as §2
CCRF-CEM [11] = assay: Compound is tested for the inhibition of growth of human lymphoblastic leukemia cells (CEM); assay type: functional; conditions: read-out: ID50 (the source's name); procedure, shortened: as §1
L1210 [12] = assay: Compound is tested for the inhibition of growth of murine leukemia cells (L1210); assay type: functional; conditions: Mus musculus, read-out: ID50 (the source's name); procedure, shortened: as §1
Mus musculus [13] = assay: Compound is evaluated for activity against L1210 leukemia in mice, at dose 60 mg/kg expressed as T/C=18/9; assay type: functional; procedure, shortened: as §2
[14] = biological target: T1, Dihydrofolate reductase (Mus musculus); assay: Affinity for mammalian (L1210 mouse leukemia) dihydrofolate reductase
Procedure, shortened: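 Partially purified DHFR from L1210 cells, diluted 8-fold in 0.1 M KH2PO4 (pH 6.2) with 0.1% BSA and 1 mM NADPH, then held on ice 5 min. Competition with [3H]MTX over serial 5-fold dilutions starting from a 6 μM solution, 5 min at 0 °C. Unbound ligand removed with Norite charcoal and the supernatant counted; ID50 (50% drop in bound label) read from a logit-log plot.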

[15] = biological target: Dihydrofolate reductase (Lactobacillus casei) (UniProt P00381); assay: Affinity for partially purified bacterial (Lactobacillus casei) dihydrofolate reductase; conditions: Lacticaseibacillus casei
L1210 [16] = assay: Compound is evaluated for percent increase in life span against L1210 leukemia in mice, at dose 40 mg/kg in experiment 2; assay type: functional; conditions: Mus musculus; procedure, shortened: as §3
L1210 [17] = assay: Compound is evaluated for percent increase in life span against L1210 leukemia in mice, at dose 7.5 mg/kg in experiment 1; assay type: functional; conditions: Mus musculus; procedure, shortened: as §3
Mus musculus [18] = assay: Compound is evaluated for activity against L1210 leukemia in mice, at dose 7.5 mg/kg expressed as T/C in experiment 1; assay type: functional; procedure, shortened: as §2
Mus musculus [19] = assay: Compound is evaluated for activity against L1210 leukemia in mice, at dose 20 mg/kg expressed as T/C in experiment 2; assay type: functional; procedure, shortened: as §2
Mus musculus [20] = assay: Compound is evaluated for activity against L1210 leukemia in mice, at dose 40 mg/kg expressed as T/C in experiment 2; assay type: functional; procedure, shortened: as §2
L1210 [21] = assay: Compound is evaluated for percent increase in life span against L1210 leukemia in mice, at dose 20 mg/kg in experiment 2; assay type: functional; conditions: Mus musculus; procedure, shortened: as §3
L1210 [22] = assay: Compound is evaluated for activity against L1210 leukemia in mice, at dose 15 mg/kg in experiment 1; assay type: functional, Mus musculus; procedure, shortened: as §2
L1210 [23] = assay: Compound is evaluated for activity against L1210 leukemia in mice, at dose 20 mg/kg in experiment 2; assay type: functional, Mus musculus; procedure, shortened: as §2
L1210 [24] = assay: Compound is evaluated for activity against L1210 leukemia in mice, at dose 7.5 mg/kg in experiment 1; assay type: functional, Mus musculus; procedure, shortened: as §2
Mus musculus [25] = assay: Compound is evaluated for activity against L1210 leukemia in mice, at dose 15 mg/kg expressed as T/C in experiment 1; assay type: functional; procedure, shortened: as §2
L1210 [26] = assay: Compound is evaluated for activity against L1210 leukemia in mice, at dose 40 mg/kg in experiment 2; assay type: functional, Mus musculus; procedure, shortened: as §2
L1210 [27] = assay: Compound is evaluated for percent increase in life span against L1210 leukemia in mice, at dose 15 mg/kg in experiment 1; assay type: functional; conditions: Mus musculus; procedure, shortened: as §3

Dihydrofolate reductase (Lactobacillus casei), sequence (P00381 whole entry): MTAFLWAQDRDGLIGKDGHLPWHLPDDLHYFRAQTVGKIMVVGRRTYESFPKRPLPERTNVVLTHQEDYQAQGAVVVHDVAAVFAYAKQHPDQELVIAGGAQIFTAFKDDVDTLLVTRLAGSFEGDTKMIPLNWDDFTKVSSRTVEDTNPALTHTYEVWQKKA

SMILES: CN(Cc1cnc2nc(N)nc(N)c2n1)c1ccc(C(=O)N[C@@H](CCC(=O)O)C(=O)O)cc1 [METHOTREXATE]
IC50 (RBL-1 [6]): 0.003 µM | Median T/C (Mus musculus [7]): 15.5 days | ILS at 30 mg/kg (L1210 [8]): 83% | ILS at 15 mg/kg (L1210 [9]): 72% | Median T/C (Mus musculus [10]): 16.5 days | IC50 (CCRF-CEM [11]): 0.003 µM | IC50 (L1210 [12]): 0.01 µM | Median T/C (Mus musculus [13]): 18 days

SMILES: CN(Cc1cnc2nc(N)nc(N)c2n1)c1ccc(C(=O)NC(CCC(=O)NO)C(=O)O)cc1 (stereo not drawn)
ILS at 40 mg/kg (L1210 [16]): 111% | ILS at 7.5 mg/kg (L1210 [17]): 50% | ID50 [1]: 0.03 µM | Median T/C (Mus musculus [18]): 15 days | Median T/C (Mus musculus [19]): 17 days | Median T/C (Mus musculus [20]): 19 days | ID50 [4]: 0.0048 µM | ILS at 20 mg/kg (L1210 [21]): 89% | MTX equivalent (L1210 [22]): 14.6 mg/kg | IC50 (CCRF-CEM [11]): 0.25 µM | MTX equivalent (L1210 [23]): 19.4 mg/kg | IC50 (L1210 [12]): 0.062 µM | MTX equivalent (L1210 [24]): 7.3 mg/kg | Median T/C (Mus musculus [25]): 16 days | MTX equivalent (L1210 [26]): 38.8 mg/kg | ILS at 15 mg/kg (L1210 [27]): 60%

More lines, main results first:

ID50 [1]: 6.3 µM | IC50 (L1210 [3]): 3.4 µM | ID50 [4]: 3.1 µM | IC50 (CCRF-CEM [5]): > 10 µM
SMILES: CN(Cc1cnc2nc(N)nc(N)c2n1)c1ccc(C(=O)NC(CCC(=O)NC23CC4CC(CC(C4)C2)C3)C(=O)NC23CC4CC(CC(C4)C2)C3)cc1 (stereo not drawn)
IC50 (RBL-1 [2]): 1.6 µM | inhibition at 10 µM (CCRF-CEM (Homo sapiens)): 38%

ID50 [1]: 0.86 µM | IC50 (L1210 [3]): 0.69 µM | ID50 [4]: 0.53 µM | IC50 (CCRF-CEM [5]): 7.6 µM
SMILES: CN(Cc1cnc2nc(N)nc(N)c2n1)c1ccc(C(=O)NC(CCC(=O)N(Cc2ccccc2)Cc2ccccc2)C(=O)N(Cc2ccccc2)Cc2ccccc2)cc1 (stereo not drawn)

IC50 (L1210 [3]): 9.4 µM | IC50 (CCRF-CEM [5]): 6.4 µM | ID50 [14]: 0.026 µM | ID50 [15]: 0.44 µM
SMILES: CN(Cc1ccccc1)C(=O)CCC(NC(=O)c1ccc(N(C)Cc2cnc3nc(N)nc(N)c3n2)cc1)C(=O)N(C)Cc1ccccc1 (stereo not drawn)
